According to ChEMBL document CHEMBL4680175, “Sulfonamide-based ring-fused analogues for CAN508 as novel carbonic anhydrase inhibitors endowed with antitumor activity: Design, synthesis, and in vitro biological evaluation” (Eur J Med Chem, 2020):
The source made the active and inactive calls. The calls are words filed in the database; no cut-off is given here.

Columns and labels:
Type in all cases: functional
MDA-MB-468 [1] = assay: Potency index, ratio of staurosporine IC50 to compound IC50 for antiproliferative activity against human MDA-MB-468 cells measured after 48 hrs under normoxic condition by MTT assay
MDA-MB-468 [2] = assay: Potency index, ratio of staurosporine IC50 to compound IC50 for antiproliferative activity against human MDA-MB-468 cells measured after 48 hrs under CoCl2-induced hypoxic condition by MTT assay
MCF7 [3] = assay: Induction of cell cycle arrest in human MCF7 cells assessed as decrease in S phase population at IC50 concentration incubated for 24 hrs by PI/RNase staining based flow cytometric analysis
Outline: (§1)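 Cells were washed in ice-cold PBS, fixed in ice-cold 70% ethanol, treated with 100 µg/mL RNase and stained with 40 µg/mL PI. DNA content was read by flow cytometry, with sub-G1 compared against control.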

MCF7 [4] = assay: Induction of cell cycle arrest in human MCF7 cells assessed as fold increase in apoptotic cells at sub-G1 phase at IC50 concentration incubated for 24 hrs by PI/RNase staining based flow cytometric analysis relative to control; outline: as §1
MCF7 [5] = assay: Induction of apoptosis in human MCF7 cells assessed as necrotic cells by Annexin V-FITC/propidium iodide staining based flow cytometric analysis (reference value: 1.3 %)

Row | Compound | Ratio IC50 (MDA-MB-468 [1]) | Ratio IC50 (MDA-MB-468 [2]) | Activity (MCF7 [3]) | fold change (FC) (MCF7 [4]) | Activity (MCF7 [5]) [%]
1 | Cc1ccc(-c2nc3c(/N=N/c4ccc(S(N)(=O)=O)cc4)c(N)nn3c(N)c2C#N)cc1 | 3.1 | 2.1 | – | – | –
2 | N#Cc1c(-c2ccc(Cl)cc2)nc2c(/N=N/c3ccc(S(N)(=O)=O)cc3)c(N)nn2c1N | – | – | Active | 8 | 2.17
3 | N#Cc1c(-c2ccc(F)cc2)nc2c(/N=N/c3ccc(S(N)(=O)=O)cc3)c(N)nn2c1N | – | – | Active | 11 | 1.75
